How the values were obtained:
Phosphodiesterase 1 = Phosphodiesterase 1 (Homo sapiens, UniProt P54750+Q01064+Q14123); assay: Inhibition of Calmodulin Sensitive Phosphodiesterase 1 from pig coronary artery; format: tissue-based, Sus scrofa; settings: target entry is the homologue from another species
Summary of the method: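 Media plus intima of porcine coronary artery homogenized in 20 mM Tris-HCl pH 7.5, 2 mM Mg(OAc)2, 1 mM DTT. The soluble fraction was resolved on DEAE-cellulose and peak I was pooled. Assay used 1 μM cGMP with calcium + calmodulin, 30 °C for 30 min, at 10-20% hydrolysis. Analogues were tested at 1-100 μM with 3% final Me2SO. I50 was taken as the concentration giving 50% inhibition of hydrolysis.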

[1] = target: cGMP-dependent 3',5'-cyclic phosphodiesterase (Homo sapiens, UniProt O00408); assay: Inhibition of Phosphodiesterase 2 from pig coronary artery; format: tissue-based, Sus scrofa; settings: target entry is the homologue from another species; read-out: I50
Summary of the method: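 Pooled peak II was the enzyme source, taken from DEAE-cellulose fractionation of soluble porcine coronary media plus intima homogenate (20 mM Tris-HCl pH 7.5, 2 mM Mg(OAc)2, 1 mM DTT). Hydrolysis of 1 μM cAMP ran at 30 °C for 30 min, with enzyme dilution set for 10-20% hydrolysis. Analogues were tested at 1-100 μM in 3% final Me2SO. I50 was the concentration giving 50% inhibition.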

cGMP-dependent 3',5'-cyclic phosphodiesterase, sequence (O00408 whole entry): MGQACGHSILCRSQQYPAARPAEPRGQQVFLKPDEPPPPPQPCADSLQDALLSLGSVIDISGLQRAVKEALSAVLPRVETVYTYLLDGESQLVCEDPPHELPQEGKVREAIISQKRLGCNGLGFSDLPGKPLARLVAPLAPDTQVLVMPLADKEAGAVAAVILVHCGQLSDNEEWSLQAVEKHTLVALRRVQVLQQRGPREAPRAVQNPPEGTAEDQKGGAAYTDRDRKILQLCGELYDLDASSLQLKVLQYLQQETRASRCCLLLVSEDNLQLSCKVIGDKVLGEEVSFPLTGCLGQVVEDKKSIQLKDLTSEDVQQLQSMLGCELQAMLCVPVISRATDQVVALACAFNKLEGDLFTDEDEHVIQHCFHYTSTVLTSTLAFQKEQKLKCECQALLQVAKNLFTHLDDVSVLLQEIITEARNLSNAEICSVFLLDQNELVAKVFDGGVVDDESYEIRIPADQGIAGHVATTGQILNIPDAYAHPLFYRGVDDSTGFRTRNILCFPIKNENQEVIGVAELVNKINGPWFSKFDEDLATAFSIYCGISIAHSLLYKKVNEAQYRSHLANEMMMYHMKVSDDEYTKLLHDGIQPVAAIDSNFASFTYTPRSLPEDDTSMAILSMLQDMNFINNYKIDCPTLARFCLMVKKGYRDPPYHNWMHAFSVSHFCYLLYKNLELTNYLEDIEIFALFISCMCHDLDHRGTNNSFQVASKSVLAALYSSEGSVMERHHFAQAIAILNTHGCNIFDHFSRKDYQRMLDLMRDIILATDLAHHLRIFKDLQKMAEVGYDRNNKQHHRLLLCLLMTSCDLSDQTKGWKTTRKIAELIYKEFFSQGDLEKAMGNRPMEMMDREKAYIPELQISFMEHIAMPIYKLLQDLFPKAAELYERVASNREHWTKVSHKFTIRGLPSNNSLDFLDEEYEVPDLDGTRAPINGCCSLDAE

| Structure (SMILES) | I50 (Phosphodiesterase 1) | IC50 [1] |
| --- | --- | --- |
| CC(C)CCn1c(=O)c2cc3nc[nH]c3cc2n(CC(C)C)c1=O | > 25 µM | 20 µM |
| CC(C)Cn1c(=O)n(C)c(=O)c2c3ncn(Cc4ccccc4)c3ccc21 | 20 µM | 13 µM |
| COCc1nc2c(ccc3c2c(=O)n(C)c(=O)n3CC(C)C)[nH]1 | 54 µM | 66 µM |
| CC(C)Cn1c(=O)n(C)c(=O)c2[nH]c(C(C)(C)C)nc21 | 1.8 µM | 58 µM |
| CC(C)Cn1c(=O)n(C)c(=O)c2c1ncn2Cc1ccccc1 | 4.4 µM | 108 µM |
| Cc1nc2c([nH]1)c(=O)n(C)c(=O)n2CC(C)C | 1.9 µM | 68 µM |
| CC(C)Cn1c(=O)n(C)c(=O)c2cc3[nH]cnc3cc21 | 40 µM | 89 µM |
| COCc1nc2c([nH]1)c(=O)n(C)c(=O)n2CC(C)C | 5.2 µM | 212 µM |
| CC(C)Cn1c(=O)n(C)c(=O)c2c3nc[nH]c3ccc21 | 8.4 µM | 18 µM |
| Cc1nc2cc3c(cc2[nH]1)c(=O)n(C)c(=O)n3CC(C)C | 36 µM | > 50 µM |
| COCc1nc2cc3c(=O)n(C)c(=O)n(CC(C)C)c3cc2[nH]1 | 36 µM | > 50 µM |
| CC(C)Cn1c(=O)n(C)c(=O)c2c3nc(C(C)(C)C)[nH]c3ccc21 | > 50 µM | 44 µM |
| CC(C)Cn1c(=O)n(C)c(=O)c2nc[nH]c21 [ISOBUTYLMETHYLXANTHINE] | 6.3 µM | 15 µM |

Results, then the compound that gave them:

| I50 (Phosphodiesterase 1) | IC50 [1] | Structure (SMILES) |
| --- | --- | --- |
| 19 µM | 14 µM | CC(C)Cn1c(=O)n(C)c(=O)c2c3c(ccc21)ncn3Cc1ccccc1 |
| 41 µM | > 50 µM | CC(C)Cn1c(=O)n(C)c(=O)c2cc3[nH]c(C(C)(C)C)nc3cc21 |
| 1.2 µM | 14 µM | CC(C)Cn1c(=O)n(C)c(=O)c2cc3c(cc21)ncn3Cc1ccccc1 |
| > 25 µM | 19 µM | CC(C)CCn1c(=O)c2c3nc[nH]c3ccc2n(CC(C)C)c1=O |
| 86 µM | 17 µM | CC(C)CCn1c(=O)c2nc[nH]c2n(CC(C)C)c1=O |
| 4.9 µM | 27 µM | CC(C)Cn1c(=O)n(C)c(=O)c2cc3ncn(Cc4ccccc4)c3cc21 |
| 15 µM | > 25 µM | Cc1nc2c(ccc3c2c(=O)n(C)c(=O)n3CC(C)C)[nH]1 |

Reference: ChEMBL document CHEMBL1123546, “Inhibition of cyclic nucleotide phosphodiesterases from pig coronary artery by benzo-separated analogues of 3-isobutyl-1-methylxanthine” (J Med Chem, 1986)
